Assay outcomes as filed in PubChem BioAssay.
NALP1 inh: NALP1 inhibition | S. cerevisiae NALP1/ASC/caspase-1 growth, X-gal OD620, 72 h | 0.61% of 280,000 active | AID 2071 | inhibition, % at 10 µM; in the data active means inhibition mostly above about 24%, no sharp cut-off; inactive means mostly below about 32%
NALP3 yeast inh: inhibitors of NALP3 inflammasome in yeast; Yeast reconstituted NLRP3/ASC/caspase-1, beta-gal luminescence, 24 h; inhibition, % at 10 µM; 0.39% of 330,000 active; AID 2825;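 active means inhibition of 50% or more; inactive means inhibition below 50%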;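 further: plate controls were induced DMSO wells for no effect and uninduced yeast grown without galactose for full effect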
UCH37 DUB inh: inhibitors of human deubiquitinating enzyme UCH37 | purified proteasome/UCH37, Ub-AMC cleavage fluorescence | inhibition, % (concentration not given with the values) | 0.33% of 330,000 active | AID 588478;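 active means mean inhibition over replicate wells above about 20%, limit read from the data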;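 further: 0% = compound-free wells with enzyme and 100% = wells lacking proteasome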
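System: Proteasome-associated human UCH37 deubiquitinase; Input: 0.15 nM proteasome in added enzyme buffer; Also added: Ub-AMC substrate from 1 µM stock; Incubation: 30 min compound-proteasome preincubation then 25 min substrate reaction, room temperature; Detection: fluorescence, ex 355 nm, em 460 nm; Read-out: % inhibition of Ub-AMC cleavage fluorescence; Benchmarks: no-proteasome and no-compound wells.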
ATG4B inh: inhibitors of human ATG4B cysteine protease | Q9Y4P1 | inhibition, % at 8.33 µM | 0.51% of 340,000 active | ATG4B cleavage of LC3-PLA2, NBD-HPC fluorescence, 1 h; in the data active means inhibition above about 40%
ALR H2O2 inh: blocks human ALR sulfhydryl oxidase activity | P55789 | purified ALR, DTT oxidation, H2O2 HRP-luminol luminescence | inhibition, % (test concentration not listed) | 3.8% of 290,000 active | AID 485317;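 active means mean replicate inhibition above about 79%, with every replicate also reaching it, limit read from the data; inconclusive means only one of the two criteria met; inactive means mean below limit and not every replicate reaching it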
Target sequence (P55789 whole entry, looked up): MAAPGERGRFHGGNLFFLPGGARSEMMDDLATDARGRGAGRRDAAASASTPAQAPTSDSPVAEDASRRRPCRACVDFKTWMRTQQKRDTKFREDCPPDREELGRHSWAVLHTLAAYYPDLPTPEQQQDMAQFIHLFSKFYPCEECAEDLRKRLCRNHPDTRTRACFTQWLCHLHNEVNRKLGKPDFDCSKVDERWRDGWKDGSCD
Calb FLC: C. albicans growth modulation with fluconazole | C. albicans CaCi-2 + fluconazole, Alamar Blue growth, 48 h | growth inhibition, % (test concentration not listed) | 0.57% of 300,000 active | AID 1979;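 active means growth inhibition above about 58% in most replicates, limit read from the data, passing the limit was not always enough; inconclusive means exactly half the replicates above a set limit; inactive means most replicates below a set limit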;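 further: all wells also contain fluconazole at 8 µg/ml as a sub-toxic cotreatment; 0% = median of DMSO wells and 100% = median of geldanamycin control wells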
The depositor's hits bear a star; ? = inconclusive; · = not tested or not shown. An excerpt weighted towards active compounds, which were near 4.8% of everything screened.

SMILES | NALP1 inh | NALP3 yeast inh | UCH37 DUB inh | ATG4B inh | ALR H2O2 inh | Calb FLC
CC1CC(C)(C)NC(=S)N1CCCC(=O)N1CCN(c2ccc(F)cc2)CC1 (configuration not stated) | 12 | 11 | 1 | -2 | 83* | 4
Cc1c(C(=O)NN=CC(C)C)[nH]c2c([N+](=O)[O-])cccc12 | · | · | 4 | · | · | ·
O=C(Nc1ncccc1O)c1ccc(Oc2ccccc2)cc1 | 43* | 33 | 1 | 2 | -3 | 8
COc1cc(/C=C2/C(C)=C(C#N)c3nc(N)c(C#N)c(C)c32)ccc1OCC(=O)O | 6 | 16 | · | 5 | 42 | -1
COC(=O)NN=Cc1cccc([N+](=O)[O-])c1 | · | · | 5 | · | · | ·
CC(NC(=O)c1ccccc1)C(=O)NN=Cc1cccc([N+](=O)[O-])c1 (configuration not stated) | · | · | 1 | · | · | ·
CC(C)c1ccc(S(=O)(=O)Nc2ccc(N3CCOCC3)cc2)cc1 | 9 | 9 | -2 | -9 | 45 | 2
S=C(Nc1ccc2c(c1)OCCO2)Nc1ccccc1Cl | -7 | 15 | 1 | -7 | -15 | -2
Cc1ccc(C(=O)NCC(c2ccco2)N2CCc3ccccc32)cc1 (configuration not stated) | · | 3 | -1 | 9 | 77* | 21
CCOc1cc(C=NNc2nc(=O)[nH]nc2C)ccc1O | · | · | 18 | · | · | ·
COc1ccc(C2NC(=O)NC(C)=C2[N+](=O)[O-])cc1OC (configuration not stated) | 11 | -7 | 10 | 7 | 10 | 10
CCCCc1ccc(NC(=O)CSC2=C(C#N)C(c3ccco3)C3=C(CCCC3=O)N2)cc1 (configuration not stated) | -1 | 19 | -2 | -10 | 98* | -2
CC(C)(/C=N/O)N(O)C=C1C=CC(=O)C=C1 | -6 | 4 | · | -9 | 99* | -3
CC(=O)NC(C)C(c1cccs1)N1CCN(c2ccccc2)CC1 (configuration not stated) | 6 | -2 | 2 | 2 | 99* | -11
O=C(CSCc1ccccc1)N1CCN(c2ccccc2)CC1 | 31 | 28 | 0 | -4 | 98* | -4
CCOC(=O)c1c(NC(N)=O)sc(C)c1C | 20 | 13 | 5 | 0 | 18 | 1
CC(C)(C)N1C(=O)c2ccc(C(=O)Nc3ccc(O)cc3)cc2C1=O | 8 | 23 | 4 | -11 | 98* | -4
CCOCc1c(C(=O)Nc2cc(OCC)c(N3CCOCC3)cc2OCC)oc2ccccc12 | 36* | 11 | 0 | -5 | -6 | 25
Cc1ccc(S(=O)(=O)n2nc(OC(=O)c3ccco3)cc2N)cc1 | · | -8 | 5 | 0 | 98* | 4
Cc1cc(C)n2nc(C(=O)N3CCCC(Nc4ccc(F)c(F)c4)C3)cc2n1 (configuration not stated) | 5 | 3 | 3 | -5 | 4 | -1
Cc1cc(C)n2nc(C(=O)NN=Cc3ccccc3C)nc2n1 | · | · | 4 | · | · | ·
O=C(O)COc1ccc(C=NO)cc1Br | · | · | 2 | · | · | ·
COCCNC(=O)c1ccc(CSc2nc3ccccc3s2)cc1 | 16 | 15 | -1 | 3 | 99* | 3
O=C(c1cc(-c2cccnc2)nc2ccccc12)N1CCCc2ccccc21 | 28 | -2 | 2 | -8 | 95* | 1
Cc1ccc(N=Nc2c(O)ccc3n[nH]nc23)cc1 | 5 | · | · | 3 | 52 | 27
SMILES | NALP1 inh | NALP3 yeast inh | UCH37 DUB inh | ATG4B inh | ALR H2O2 inh | Calb FLC
CC(=O)NC(c1ccco1)c1ccc2cccnc2c1O (configuration not stated) | -5 | 34 | 3 | -3 | 6 | -6
CC(C)C(=O)ON=C(N)c1ccc(Oc2ccc(Cl)cc2)c([N+](=O)[O-])c1 | · | · | 5 | · | · | ·
CC(=NNC(=O)CCc1c(C)n[nH]c1C)c1ccc([N+](=O)[O-])cc1 | · | · | 6 | · | · | ·
O=C(N/N=C\c1c(O)ccc2ccccc12)c1ccc(O)cc1 | -14 | 11 | · | -26 | -10 | -1
CCOc1c(Br)cc(CNc2ccc(N3CCN(C(C)=O)CC3)cc2)cc1OC | · | 22 | 2 | -6 | 98* | -2
Oc1c(C=NCc2ccncc2)sc2ccccc12 | 18 | 23 | 0 | -4 | 83* | 9
CCOC(=O)c1cn(CC)c2cc(N3CCSCC3)c(F)cc2c1=O | 4 | 3 | -45 | -5 | 99* | 9
CCOC(=O)c1c(/N=C/c2cc([N+](=O)[O-])ccc2O)sc(C)c1C | 18 | 16 | · | 1 | 98* | 7
COc1ccc(-c2csc(NC(=O)CSCC(=O)Nc3cc(C)on3)n2)cc1OC | · | 19 | 1 | -3 | 99* | 10
